Assay outcomes: PubChem, several laboratories
The list is not random: actives were taken first. Their share in the collection is about 2.6%.
SENP8 block-1: SENP8 protease inhibitors, primary screen, biochemical, luminescence. Sentrin-specific protease 8 (Homo sapiens), Q96LD8. purified SENP8, Z-RLRGG-aminoluciferin cleavage. inhibition, % at 10 µM. 330,000 tested, 1.2% active. AID 2540, 2010; in the data active = inhibition above about 50%
Target sequence (Q96LD8 whole entry, looked up): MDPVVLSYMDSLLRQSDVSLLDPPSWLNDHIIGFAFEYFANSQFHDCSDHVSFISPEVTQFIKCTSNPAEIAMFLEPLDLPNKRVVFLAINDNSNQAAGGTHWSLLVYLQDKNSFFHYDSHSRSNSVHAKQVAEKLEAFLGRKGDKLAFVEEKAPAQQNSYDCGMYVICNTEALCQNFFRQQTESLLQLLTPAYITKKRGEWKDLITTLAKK
SENP1 inh: human SENP1 catalytic domain inhibitors, primary screen, biochemical, FRET, uHTS; recombinant SENP1 catalytic domain, CyPet-SUMO1-YPet FRET cleavage; 360,000 tested, 0.21% active; Sentrin-specific protease 1 (Homo sapiens), Q9P0U3; inhibition, % at 10 µM; AID 624204, 2012;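 active = inhibition at least 30% at 10 µM, raw YFP signal under a set limit, fluorescence ratio 0.5 to 1.5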;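 also: 0% = enzyme with DMSO and 100% = no enzyme wells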
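Test system: hSENP1 catalytic domain, recombinant; Amount: 20 pM final SENP1 enzyme; Medium: Tris pH 8 buffer plus EDTA, NaCl, BME, BSA, NP40, catalase; Schedule: 50 min enzyme reaction, room temperature, light-protected; Technique: FRET fluorescence in CFP and YFP emission channels; Controls: no-enzyme wells low, DMSO-plus-enzyme wells high control.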
Platelet DG rel: inhibitors of platelet dense granule secretion, primary screen, cell-based, MLPCN, human platelets; human platelet-rich plasma, SFLLRN dense granule ATP release, luminescence; inhibition, %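 (compounds screened at 7.5 µM in platelet-rich plasma)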; 300,000 tested, 0.22% active;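 active = mean replicate score, as percent of positive control, at or above 50; inconclusive = mean below 50 but at least one replicate at or above 50; inactive = mean and every replicate below 50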
SENP6 block: SENP6 protease inhibitors, primary screen, biochemical, luminescence, uHTS. inhibition, % at 10 µM. Recombinant SENP6 catalytic domain, aminoluciferin luminescence. 330,000 tested, 1.8% active;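 active = inhibition above about 50% at the single tested dose, limit read from the data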;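 also: plate controls were DMSO wells with enzyme for no effect and DMSO wells lacking enzyme for full effect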
SENP7 block: SENP7 protease inhibitors, primary screen, biochemical, luminescence, uHTS; inhibition, % at 5 µM; AID 434973, 2010; 330,000 tested, 1.5% active; Sentrin-specific protease 7 (Homo sapiens), Q9BQF6; recombinant SENP7, Z-RLRGG-aminoluciferin luminescence, 40 min;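 active = inhibition above about 50% at the single test dose, limit read from the data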;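 also: plate controls were DMSO with enzyme for no effect and no enzyme buffer wells for full effect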
Target sequence (Q9BQF6 706-1050 limits assumed): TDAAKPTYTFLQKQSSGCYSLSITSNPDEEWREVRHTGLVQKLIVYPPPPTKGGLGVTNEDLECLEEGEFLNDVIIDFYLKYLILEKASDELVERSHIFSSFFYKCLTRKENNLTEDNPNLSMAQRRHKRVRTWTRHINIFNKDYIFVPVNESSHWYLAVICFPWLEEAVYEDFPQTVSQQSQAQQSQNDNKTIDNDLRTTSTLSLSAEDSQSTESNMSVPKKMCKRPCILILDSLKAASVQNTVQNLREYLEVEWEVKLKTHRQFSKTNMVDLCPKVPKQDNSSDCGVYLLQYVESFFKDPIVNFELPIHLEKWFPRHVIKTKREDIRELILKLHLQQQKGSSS
SENP8 block-2: human SENP8 protease inhibitors, primary screen, biochemical, fluorescence, Nedd8 protein substrate, uHTS | Sentrin-specific protease 8 (Homo sapiens), Q96LD8 | recombinant SENP8 | inhibition, % at 20 µM | 360,000 tested, 0.64% active; in the data active = inhibition mostly above about 40%, no sharp cut-off; inactive = mostly below about 27%
SENP8 confirm: SENP8 protease inhibitors, retest, confirmation, biochemical, luminescence, single concentration; Recombinant SENP8, Z-RLRGG-aminoluciferin luminescence, 60 min; AID 488912, 2010; 6,200 tested, 40% active; shares compounds with SENP7 block; inhibition, % at 12.5 µM;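 active = mean inhibition across replicates above about 50%, limit read from the data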
SENP6 confirm: SENP6 protease inhibitors, confirmation, biochemical, luminescence, single concentration | shares compounds with SENP7 block | recombinant SENP6, Z-RLRGG-aminoluciferin luminescence | inhibition, % at 12.5 µM | 6,200 tested, 58% active
SENP7 conf: SENP7 protease inhibitors, retest, confirmation, biochemical, luminescence, single concentration; inhibition, % at 12.5 µM; AID 488917, 2010; recombinant SENP7, Z-RLRGG-aminoluciferin luminescence, 40 min; shares compounds with SENP7 block; 6,200 tested, 69% active
Casp3 select: caspase-3 protease inhibitors, confirmation, selectivity assay for SENP inhibitor project, biochemical, single concentration. AID 488918, 2010. 6,200 tested, 60% active. shares compounds with SENP7 block. purified caspase-3, Z-DEVD-aminoluciferin luminescence, 60 min. inhibition, % at 12.5 µM;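 active = mean inhibition above about 50%, limit read from the data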;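 also: plate controls were enzyme with DMSO for no effect and wells without caspase-3 for full effect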
Luc interf: counter-screen for SENP inhibitors: luminescence interference; shares compounds with SENP7 block; Pre-incubated SENP8/Z-RLRGG-aminoluciferin, luciferase luminescence interference; inhibition, % at 12.5 µM; 6,200 tested, 39% active; AID 488919;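 active = mean inhibition above about 50% when retested at one dose, limit read from the data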;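 also: plate controls were DMSO wells with completed reaction for no effect and substrate without enzyme for full effect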
* marks the source's active call; other numbers are inactive results; i = inactive; ? = inconclusive; . = not tested or not shown.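 The calls were made as follows, unless noted: active = mean inhibition above about 50% in the one-dose retest (limit read from the data); inactive = the rest.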

SMILES	SENP8 block-1	SENP1 inh	Platelet DG rel	SENP6 block	SENP7 block	SENP8 block-2	SENP8 confirm	SENP6 confirm	SENP7 conf	Casp3 select	Luc interf
C/C(=N/NC(=O)c1cccs1)c1cccs1	15	1	1	33	62*	-12	25	25	70*	63*	32
CCCCn1c(N)c(N(CCC(C)C)C(=O)C2CCCC2)c(=O)[nH]c1=O	-12	-4	.	-9	-4	-4	.	.	.	.	.
O=C(O)c1ccccc1COc1ccccc1Cl	-3	1	-1	-18	6	5	.	.	.	.	.
O=C(O)c1cccc(-c2nnn(Cc3ccccc3Cl)n2)c1	56*	0	-4	82*	43	18	12	83*	94*	44	44
Cn1c2ccccc2c(=O)c2ccc(-c3ccc4c(c3)OCO4)cc21	58*	-30	-4	72*	73*	-460	37	53*	79*	55*	25
COc1ccc(C2=NN(CCC(=O)NC3CCCCC3C)C(=O)CC2)cc1 (stereo not given)	.	-1	.	.	.	-30	.	.	.	.	.
COc1cc(NC(=O)c2ccccn2)cc(OC)c1OC	-8	-1	3	-13	-3	2	.	.	.	.	.
N#Cc1c(C(F)(F)F)cc(-c2ccc(Cl)cc2)[nH]c1=O	69*	-155	-4	51*	23	-313	-26	13	39	16	41
N#C/C(=C\C1=C(N2CCOCC2)C(=C\c2ccc(Cl)cc2)/CC1)C(=O)Nc1ccccc1F	.	-6	25	.	.	24	.	.	.	.	.
CC(=NNc1nc2ccccc2s1)c1ncccn1	.	3	.	.	.	18	.	.	.	.	.
CC(=Nc1cccc(O)c1)c1sc2ccccc2c1O	90*	-75	2	91*	90*	-5	84*	82*	93*	54*	72*
Cc1ccc(S(=O)(=O)c2c(C)cc(C)nc2Cl)cc1	3	2	5	62*	2	28	2	0	-5	-5	-3
O=C(/C=C/Nc1ccc(F)cc1F)c1ccco1	87*	-43	53*	87*	90*	-168	91*	97*	101*	96*	85*
O=[N+]([O-])c1ccc(N=NNc2ccccc2)cc1	29	1	0	59*	40	-7	48	49	75*	17	25
N/C(=N\OC(=O)c1ccc(Br)cc1)c1cccc([N+](=O)[O-])c1	-19	8	1	22	16	8	.	.	.	.	.
c1ccc2[nH]c(-c3ccnc4ccccc34)nc2c1	-11	-1	-2	-27	-7	-388	.	.	.	.	.
O=C(Nc1ccccc1C(=O)N/N=C/c1ccc(O)cc1)c1ccccc1	23	1	124*	65*	61*	-128	-5	3	81*	86*	64*
O=c1oc2cc(O)ccc2cc1-c1ccccc1	91*	-23	23	90*	88*	-363	94*	94*	99*	92*	92*
O=C1N/C(=N\S(=O)(=O)Cc2ccccc2)S/C1=C/c1cc([N+](=O)[O-])ccc1O	2	25	1	12	-6	17	.	.	.	.	.
O=C(Nc1cccc(O)c1)c1cc(-c2ccccc2Cl)on1	93*	-1	34	97*	95*	3	11	94*	101*	87*	94*
CCOC(=O)C1CCCN(C(=O)c2cc3cc4ccc(OC)cc4nc3o2)C1 (stereo not given)	-4	0	-4	3	9	-311	.	.	.	.	.
Oc1c(Br)cc(C2N=C(c3ccccc3)NO2)cc1Br (stereo not given)	81*	3	4	98*	9	-26	-21	88*	96*	79*	91*
Nc1ccc2oc(-c3ccc4nc[nH]c4c3)nc2c1	30	-36	25	67*	58*	-321	54*	55*	86*	80*	50*
Cc1ccc(SCc2nc(-c3ccccn3)no2)cc1	-10	0	-11	16	18	11	.	.	.	.	.
O=C(COc1ccccc1)Nc1cc(Cl)ccc1Cl	-22	2	4	2	-3	16	.	.	.	.	.
SMILES	SENP8 block-1	SENP1 inh	Platelet DG rel	SENP6 block	SENP7 block	SENP8 block-2	SENP8 confirm	SENP6 confirm	SENP7 conf	Casp3 select	Luc interf
CN1CCC(=NNC(=O)C(=O)Nc2cccc(Br)c2)CC1	2	0	-5	12	8	5	.	.	.	.	.
Cc1ccc(N=Cc2c(O)c3ccccc3oc2=O)cc1F	35	-13	5	-11	70*	-200	31	25	33	9	18
Cc1ccc(CNc2ccc3c(c2)OCO3)cc1	.	-24	-6	.	.	-108	.	.	.	.	.
Cc1ccc(N=C2NC(=O)/C(=C/c3cccn3C)S2)c(C)c1	-12	-38	14	-12	-6	14	.	.	.	.	.
O=C(NC(=S)Nc1cccnc1Cl)c1ccc(Cl)cc1	46	2	2	67*	46	-5	25	23	46	48	53*
O=C(O)/C=C/C(=O)Nc1ccc2c(c1)C(=O)c1ccccc1C2=O	47	15	2	78*	53*	17	73*	67*	85*	25	79*
Cc1occc1C(=O)Nc1sccc1C(N)=O	-7	-13	-7	5	-12	-67	.	.	.	.	.
CC1=NN(C(N)=S)C(=O)C1N=Nc1ccc(S(N)(=O)=O)cc1 (stereo not given)	12	2	-1	51*	28	24	23	22	70*	74*	57*
Cc1cccc(NC(=O)c2cc(NC(=O)C3CCCCC3C(=O)O)ccc2Cl)n1 (stereo not given)	-2	1	2	-6	-5	2	.	.	.	.	.
